Screening results deposited in PubChem BioAssay by several laboratories.
Autophagy HCS – alters autophagy in cells; MEF GFP-LC3 puncta imaging; test concentration mostly 10 µM; calls only at 10 µM (by protocol); 190,000 compounds, 0.98% hits;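 active = percentage of spot-positive cells more than 3 SD above its plate mean, without a fluorescence outlier flag or 80% toxicity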;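 also: spot-positive cell cutoff set from DMSO-treated cells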
MT stabilizer – microtubule stabilization, imaging screen; 200,000 compounds, 0.83% hits; % tubulin-high responders, % at 10 µM; HeLa tubulin immunostaining HCS, 24 h; share of cells brighter than vehicle mean+2SD;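 active = plate Z-score above 3 for both tubulin-high and condensed-nucleus cell shares, with cell loss under 80%, at 10 µM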;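 also: anti alpha tubulin signal scored within the nucleus-defined area of each cell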
CHOP inh – inhibitors of CHOP induction in ER stress response | CHO-K1 CHOP-promoter luciferase, tunicamycin-induced, 15-18 h | inhibition, % at 10 µM | 220,000 compounds, 3.8% hits | AID 2732;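 active = compounds that reduced the stress-induced luciferase reporter signal by more than about 70% of percent inhibition, limit read from the data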;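 also: 0% = tunicamycin plus vehicle and 100% = wells without tunicamycin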
b-catenin transl – beta-catenin nuclear translocation modulation; 190,000 compounds, 0.3% hits; AID 1665; HeLa beta-catenin nuclear translocation, immunofluorescence imaging; nuclear translocation activity, % at 5 µM;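 active = nuclear translocation activity above 50% at 5 µM, with a well cell count of 50 or more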;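 also: per-cell ratio of nuclear to cytoplasmic median beta-catenin stain intensity; plate controls were DMSO negative control for no effect and GSK-3 inhibitor IX positive control for full effect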
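System: HeLa cells, endogenous beta-catenin; compound dosing: 5 µM primary single dose, 0.1% DMSO, 0.02–20 µM confirmation series; incubation: 24 h compound exposure at 37°C, 5% CO2; signal: beta-catenin immunofluorescence imaging with DAPI; evaluation: % activation, nuclear-to-cytoplasmic median beta-catenin signal ratio per cell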
Dynein transport – blocks dynein driven cargo transport along microtubules | 3617.4 mouse cells, GR-EGFP nuclear translocation imaging; test concentration mostly 20 µM; stimulated with dexamethasone, 1 µM; stronger effect = lower value | z-score, hits read low | 220,000 compounds, 0.47% hits;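 active = plate z-score of nuclear minus cytoplasmic receptor signal below a set negative limit, without overly bright fluorescence or cell loss, cut at about -3.5 in these data, passing the limit was not always enough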;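 also: z-score of nuclear minus cytoplasmic ring GR-EGFP intensity difference per well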
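Also added: dexamethasone, 1.0 µM final. Medium: tet-free, stripped-serum medium. Detection: fixed, Hoechst-stained cells imaged at 10x for EGFP. Read-out: nuclear-to-cytoplasmic GR-EGFP distribution per well. Times: induction 48 h, compound 1 h, agonist 30 min.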
L major viab – inhibitors of Leishmania major promastigote growth; Leishmania major promastigotes, resazurin fluorescence viability; inhibition, % at 10 µM; 200,000 compounds, 9% hits; AID 1063; in the data active = inhibition above about 50%;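 also: promastigotes grown with compound for 44 hours at 28 °C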
The depositor's hits bear a star; i = inactive; . = no result given; + = active, no number. Sampled rows, rich in hits. Any-hit rate of the full collection: about 12%.

SMILES | Autophagy HCS | MT stabilizer | CHOP inh | b-catenin transl | Dynein transport | L major viab
O=C(N/N=C/c1ccc(-c2ccc(S(=O)(=O)Nc3ncccn3)cc2)o1)c1cc2ccccc2cc1O | i | 2 | 23 | -3 | 2.8 | 73*
CCc1sc(-c2c(C#N)c(N)nc3c2CCCCCC3)cc1[N+](=O)[O-] | i | 3 | 76* | -2 | -0.2 | 1
COc1cc(-c2nc3c[n+](CC(=O)c4ccccc4)ccc3n2C)cc(OC)c1OC | i | 2 | -2 | -3 | -0.41 | -3
COc1cc(C)ccc1OCCCCN1CC(C)OC(C)C1 (centres undefined) | i | 1 | 27 | -3 | -0.27 | 97*
COc1ccccc1NC(=O)C(C)N1CCN(C/C=C/c2ccccc2)CC1 (centres undefined) | i | 2 | 35 | -3 | -0.97 | 84*
COc1ccc(/C=N/NC(=O)c2ccc(Cl)cc2Cl)cc1COC(C)=O | i | 21* | 10 | 2 | 0.9 | -8
CCn1c(=N)c(C(N)=O)cc2c(=O)n3cccc(C)c3nc21 | i | 3 | . | . | -0.39 | 100*
CN1C(=O)/C(=C\c2ccccc2)Sc2ccc(C(=O)N3CCN(c4ccccn4)CC3)cc21 | i | 4 | 2 | . | -0.18 | -4
O=C(Nc1ccncc1)c1ccc(-c2ccccc2)cc1 | i | 2 | 32 | 0 | 0.27 | 8
Cc1ccc(Nc2nc(CSc3nnc(-c4ccncc4)n3C)cs2)cc1 | i | 2 | 2 | 0 | 0.14 | 2
O=C(COc1ccccc1N1C(=O)C2C3C=CC(C3)C2C1=O)c1ccccc1 (centres undefined) | . | . | 6 | 0 | 0.56 | .
CCN(c1nc(N)c(C(=O)N=C(N)N)nc1Cl)C(C)C | . | . | -7 | . | . | .
CC(C)CC(=O)Nc1ccc2c(c1)OCO2 | + | 5 | 9 | -1 | -0.49 | -7
N#C/C(=C\c1ccc(N2CCOCC2)o1)c1ccccc1 | i | 5 | 37 | 1 | -0.14 | 18
COC(=O)CCCCCCCC(=O)Nc1nnc(C(F)(F)F)s1 | . | . | -4 | 6 | -0.72 | .
CCN(CC)c1ccc(-c2nn3c(-c4cccnc4)nnc3s2)cc1 | i | 38* | -19 | 6 | -1.1 | 20
COc1ccc(F)cc1S(=O)(=O)N1CCN(Cc2ccc3c(c2)OCO3)CC1 | i | 3 | 27 | 1 | 1.1 | 12
COCCN(CCOC)C(=O)COC(=O)c1ccc(Cl)c(S(=O)(=O)N(C)c2ccccc2)c1 | i | 4 | 6 | -1 | 0.21 | -4
NS(=O)(=O)c1ccc(CNC(=O)/C=C/c2c(F)cccc2Cl)cc1 | i | 3 | -3 | 0 | 0.13 | -7
COc1ccc(-n2cnc3c(cnn3CCC#N)c2=N)cc1 | i | 1 | -2 | 2 | -0.34 | 0
O=C(Oc1c(-c2ccccc2Cl)oc2ccccc2c1=O)c1ccc(Cl)cc1 | i | 4 | 7 | . | 0.52 | 55*
CC(C)OC(=O)N(C)c1ccc(C(O)(C(F)(F)F)C(F)(F)F)cc1 | i | 2 | 45 | . | 1.5 | 100*
CC(C)(C)NC(=O)NC(=O)COC(=O)C1=COCCO1 | i | 1 | 81* | 2 | -0.5 | -4
Cc1ccc2ncnc(Oc3ncccc3NC(=O)C(C)(C)C)c2c1 | . | . | -1 | 0 | 0.65 | .
O=C1c2cccc3c(N4CCCCC4)ccc(c23)C(=O)N1c1ccccc1O | i | 3 | 4 | 1 | -0.46 | 6
SMILES | Autophagy HCS | MT stabilizer | CHOP inh | b-catenin transl | Dynein transport | L major viab
O=C(NC(=S)Nc1ccc(CN2CCOCC2)cc1)c1cccc([N+](=O)[O-])c1 | i | 2 | 5 | -2 | -0.43 | 19
Cc1ccc(C(=O)Nc2ccccc2C(=O)N2CCCC2)cc1[N+](=O)[O-] | i | 5 | 13 | . | 0.37 | 58*
Cc1ccc(C(C)C)c(OCCCN2C(=O)NC(C)(C)C2=O)c1 | i | 1 | 39 | . | -0.58 | 6
CC(=O)N(C)C1(c2nnnn2CCOC(=O)Nc2cccc3ccccc23)CCCC1 | i | 2 | 9 | -1 | -0.28 | -4
CCOc1cc(C)c(S(=O)(=O)Nc2ccc(F)cc2)cc1C | i | 4 | 81* | . | 2.2 | 58*
CCCC(C)NC(=O)COC(=O)c1cc(Br)c(Br)s1 (centres undefined) | i | 4 | 16 | . | -0.65 | 0
CC(C)CN(C(=O)C(c1ccccc1)c1ccccc1)c1c(N)n(CC(C)C)c(=O)[nH]c1=O | i | 3 | -1 | 3 | 2.9 | -8
CN(C(=O)c1cc2nc(-c3ccco3)cc(C(F)(F)F)n2n1)C1CCCCC1 | i | 7 | 93* | 0 | -0.092 | 3
COC(=O)c1c(NC(NC(=O)CC(C)C)C(Cl)(Cl)Cl)sc2c1CCC2 (centres undefined) | i | 2 | 91* | 1 | 0.67 | 28
CC(=O)c1cc(C(=O)N2CCc3c([nH]c4ccccc34)C2C2CCCCC2)[nH]n1 (centres undefined) | i | 4 | 11 | 0 | -0.027 | 6
CCN(CC)C(=O)C1CCCN(Cc2ccc3c(c2)OCO3)C1 (centres undefined) | i | 3 | 31 | . | -0.83 | 44
COCCNc1nnnc2c1sc1nc(N3CCOCC3)c3c(c12)CCCC3 | i | 3 | 10 | 0 | -0.32 | 62*
CC(=O)c1c(C)n(-c2ccccc2)c2ccc(OCC(N)=O)cc12 | i | 2 | -4 | 4 | -0.02 | -4
CCN(CC)S(=O)(=O)c1ccc(N2CCOCC2)c(NC(=O)Cc2ccc(Cl)cc2)c1 | i | 4 | 27 | 1 | 0.77 | 50*
COc1ccc(C2=NOC(C(=O)NCc3ccc(F)cc3)C2)cc1OC (centres undefined) | i | 14* | . | 56* | 0.38 | -3
CC(C)c1ccc(NC(=O)c2cccc(Br)c2)cc1 | i | 2 | 84* | . | 0.35 | 2
Cc1ccc(C(CC(=O)O)C2CCOC(C)(C)C2)cc1 (centres undefined) | i | 2 | -29 | . | 0.08 | -5
O=C(NCCCN1CCCCC1)c1ccc2c(=O)n(CCc3ccccc3)c(=O)[nH]c2c1 | i | 4 | 38 | -2 | -0.041 | 57*
CC(C)CC(=O)NC(=S)NNC(=O)c1ccc([N+](=O)[O-])cc1 | i | 3 | 29 | -4 | -0.52 | 18
COc1ccc(CNC(=O)CSc2nnc3c(Cl)cc(C(F)(F)F)cn23)cc1OC | i | 8 | -1 | 3 | -0.21 | -7
COc1ccc(S(=O)(=O)NCC(c2cccnc2)N2CCN(c3ccc(F)cc3)CC2)cc1C (centres undefined) | i | 5 | 62 | 0 | -0.12 | 96*
